PGC1a Ac signal = raises PGC1a acetylation signal in U2OS cells. U2OS PGC1a acetylation AlphaScreen, overnight. activation, % at 15.6 µM. 350,000 compounds, 0.21% hits. AID 651723;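 active means every replicate reaching activation of at least 50%, whatever the mean replicate activation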;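 further: hits raise the AlphaScreen acetylation signal above neutral controls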
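System: Flag-PGC1a/GCN5 U2OS cells | Quantity: 7000 cells/well | Times: Overnight compound treatment, 37 °C | Measured by: AlphaScreen proximity luminescence, anti-acetyl-lysine antibody | Dosing: One concentration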
* marks the source's active call; other numbers are inactive results. These entries were drawn from the full list.

`COc1cccc(-c2nn(-c3ccccc3)cc2CN(C)C(C)c2ccncn2)c1` (stereo unspecified) gave PGC1a Ac signal -41.
`O=C(NC1CCCN(Cc2ccc(Cl)cc2)C1)c1ccccc1C(F)(F)F` (stereo unspecified) gave PGC1a Ac signal -47.
N/C(=N\OC(=O)CCCOc1ccccc1)c1ccc([N+](=O)[O-])cc1 was read as PGC1a Ac signal -90.
`CSCC[C@H](NC(=O)c1ccc(Br)o1)c1nnc2ccccn12` gave PGC1a Ac signal -43.
`CCCCN(C)C1CCN(C(=S)Nc2cccc(OC)c2)CC1` gave PGC1a Ac signal -52.
`C=CCn1c(SCC(=O)Nc2ccc(C(=O)O)cc2)nnc1-c1cccnc1` gave PGC1a Ac signal -40.
Screening COc1ccc(OCCCC(=O)OCC(=O)Nc2c(C)nn(-c3ccccc3)c2C)cc1 returned PGC1a Ac signal -85.
Screening C=CS(=O)(=O)N(Cc1ccccc1Br)[C@H](CO)Cc1ccccc1 returned PGC1a Ac signal -44.
`CC1(C)CCC[C@]2(C)[C@H]3Cc4cc(O)ccc4O[C@]3(C)CC[C@@H]12` gave PGC1a Ac signal 67*.
Cc1cc2cc3c(cc2nc1SCC(=O)OC(C)C)OCCO3 was read as PGC1a Ac signal 95*.
COc1ccc(N(C(=O)CCl)C(C(=O)NCCc2ccccc2)c2cccs2)cc1 (stereo unspecified) was read as PGC1a Ac signal -61.
CCCOc1ccc(/C=C/C(=O)O)cc1OC was read as PGC1a Ac signal -62.
For COc1cccc(S(=O)(=O)N(C)C[C@@H]2Oc3cc(C4=CCCC4)ccc3S(=O)(=O)N([C@H](C)CO)C[C@@H]2C)c1 the results were PGC1a Ac signal 59*.
`CCOc1ccc2c(c1)C(C)=CC(C)(C)N2S(=O)(=O)c1ccc(C)cc1` gave PGC1a Ac signal 64*.
For Brc1ccc(N/N=C(/N=Nc2nn[nH]n2)c2ccccc2)cc1 the results were PGC1a Ac signal -97.
`CCOC(=O)C1CCCN(C(=O)CSc2ccc(Br)cc2)C1` (stereo unspecified) gave PGC1a Ac signal -78.
Nc1ccccc1Oc1ncc(C(F)(F)F)cc1Cl was read as PGC1a Ac signal -46.
For Cc1ccc(NC(=S)/N=C(\N)Nc2nc(C)c3cc(C)c(C)cc3n2)cc1C the results were PGC1a Ac signal 66*.
Screening C[C@@H]1CN([C@H](C)CO)S(=O)(=O)c2ccc(C#CC3CCCC3)cc2O[C@H]1CN(C)C returned PGC1a Ac signal 52*.
Screening CC1=CC=CC2=NC(=O)CC(C)(C(=O)N(CC(=O)NC3CCCC3)c3ccccc3C)N12 (stereo unspecified) returned PGC1a Ac signal 54*.
COC(=O)c1ccc(CSc2nc3c(cnn3-c3ccc(Cl)cc3)c(=O)[nH]2)o1 was read as PGC1a Ac signal -53.
For COc1ccc(S(=O)(=O)N(C)C[C@@H]2Oc3ccc(NS(=O)(=O)c4cn(C)cn4)cc3C(=O)N([C@H](C)CO)C[C@@H]2C)cc1 the results were PGC1a Ac signal -53.
Screening CN(C[C@H]1N[C@@H](CO)[C@@H]1c1ccc(C2=CCCC2)cc1)C(=O)c1ccc(F)cc1 returned PGC1a Ac signal -79.
For Cc1ccc(Cn2ncc(Cl)c(Cl)c2=O)cc1 the results were PGC1a Ac signal 112*.
`Cc1cc(F)cc(-c2cc(C(=O)NCc3ccccc3)[nH]n2)c1` gave PGC1a Ac signal -41.
Screening CSc1n[nH]c(NCc2ccccc2)n1 returned PGC1a Ac signal -42.
Screening C[C@@H]1CN([C@@H](C)CO)C(=O)c2cccc(NC(=O)Nc3ccccc3)c2O[C@H]1CN(C)S(=O)(=O)c1cccs1 returned PGC1a Ac signal -54.
For COc1ccccc1CN1CCCC(C(=O)N(C)Cc2ccccc2)C1 (stereo unspecified) the results were PGC1a Ac signal -45.
Screening O=C(c1nc2nc(-c3ccccc3)cc(C(F)(F)F)n2n1)N1CCCCC1 returned PGC1a Ac signal -41.
Screening CN(C)c1ncnc2c1ccn2C1OC(CO)C(O)C1O (stereo unspecified) returned PGC1a Ac signal -52.
Screening O=C1CCCC(O)=C1N=Nc1ccc2c(c1)OCO2 returned PGC1a Ac signal -47.
CC(C)(C)NC(=O)C(=O)NNC(=O)c1cccc([N+](=O)[O-])c1 was read as PGC1a Ac signal -57.
`CCOC(=O)N1CCN(C(=O)c2cc(S(=O)(=O)N3CCCC3)cn2C)CC1` gave PGC1a Ac signal 74*.
